From ChEMBL document CHEMBL1139516, “Optimization of amide-based inhibitors of soluble epoxide hydrolase with improved water solubility” (J Med Chem, 2005)
In brackets after ≈: the same amount, converted by molar mass.

Legend:
[1] = Solubility in sodium phosphate buffer 0.1M, pH 7.4 at 25 +/-1.5 degree C; assay type: physicochemical; details: read-out: S
Summary of the method: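 Excess solid added to 0.1 M sodium phosphate pH 7.4 at 25 ± 1.5 °C. Suspension equilibrated by 1 h sonication, then 24 h shaking. Centrifuged 5 min at 200g. Absolute amount of dissolved compound then calculated.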

[2] = Partition coefficient (logP); assay type: physicochemical; details: octanol/water
Summary of the method: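 Calculated, not measured: Crippen's method estimate.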

[3] = biological target: T1, Bifunctional epoxide hydrolase 2 (Homo sapiens, UniProt P34913); experiment: Inhibitory concentration against human soluble epoxide hydrolase (sEH) at 0.24 uM
T1 sequence (P34913 whole entry): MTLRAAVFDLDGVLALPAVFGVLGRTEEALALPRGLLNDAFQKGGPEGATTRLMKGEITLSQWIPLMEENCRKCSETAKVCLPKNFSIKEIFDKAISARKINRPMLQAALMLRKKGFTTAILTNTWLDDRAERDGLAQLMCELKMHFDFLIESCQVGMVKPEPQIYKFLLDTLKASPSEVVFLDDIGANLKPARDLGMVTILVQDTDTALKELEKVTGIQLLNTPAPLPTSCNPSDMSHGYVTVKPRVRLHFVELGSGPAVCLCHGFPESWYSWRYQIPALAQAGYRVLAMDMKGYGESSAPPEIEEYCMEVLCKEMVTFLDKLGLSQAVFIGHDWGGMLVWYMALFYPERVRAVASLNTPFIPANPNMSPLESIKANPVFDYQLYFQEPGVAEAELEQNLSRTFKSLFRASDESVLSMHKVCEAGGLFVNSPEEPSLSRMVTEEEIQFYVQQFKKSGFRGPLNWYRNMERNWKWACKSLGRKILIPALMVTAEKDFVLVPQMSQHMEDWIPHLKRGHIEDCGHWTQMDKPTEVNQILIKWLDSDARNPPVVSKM

[4] = biological target: T2, Bifunctional epoxide hydrolase 2 (Mus musculus, UniProt P34914); experiment: Inhibitory concentration against mouse soluble epoxide hydrolase (sEH) at 0.12 uM
T2 sequence (P34914 whole entry): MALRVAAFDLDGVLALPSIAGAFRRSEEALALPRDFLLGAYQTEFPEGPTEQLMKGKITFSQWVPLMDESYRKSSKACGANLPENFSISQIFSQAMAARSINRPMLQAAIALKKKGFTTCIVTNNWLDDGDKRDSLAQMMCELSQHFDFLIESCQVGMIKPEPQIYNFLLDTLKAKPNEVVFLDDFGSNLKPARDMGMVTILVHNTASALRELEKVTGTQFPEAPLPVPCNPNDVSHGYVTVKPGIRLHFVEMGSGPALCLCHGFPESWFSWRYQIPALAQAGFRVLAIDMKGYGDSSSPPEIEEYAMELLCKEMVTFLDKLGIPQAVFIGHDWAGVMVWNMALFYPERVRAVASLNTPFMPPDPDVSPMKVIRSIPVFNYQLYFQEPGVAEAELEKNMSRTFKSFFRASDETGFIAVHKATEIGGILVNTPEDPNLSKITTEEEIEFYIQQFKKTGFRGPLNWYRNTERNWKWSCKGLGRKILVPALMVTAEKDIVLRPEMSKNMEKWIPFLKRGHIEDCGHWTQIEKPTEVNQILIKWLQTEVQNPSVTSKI
Summary of the method: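 Recombinant murine enzyme, baculovirus-expressed, affinity-purified (≥97% pure). 0.12 μM enzyme preincubated with inhibitor 5 min at 30 °C in 0.1 M sodium phosphate pH 7.4 with 0.1 mg/mL BSA. Racemic 4-nitrophenyl-trans-2,3-epoxy-3-phenylpropyl carbonate added at 40 μM. 4-Nitrophenolate formation read at 405 nm over 1 min, 30 °C. Run in triplicate. IC50 regressed from ≥5 points, at least two on each side in the linear region.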

Compound	solubility [1]	logP ([2]; read-out: logP)	IC50 [3]	IC50 [4]	logP [2]
CCCCCCCCCCNC(=O)CC12CC3CC(CC(C3)C1)C2	0.32 µg/mL (≈ 0.959 µM)	5.64	–	–	–
COc1ccc(NC(=O)CC2CCCCC2)cc1	–	–	6.2 µM	–	–
CCCCCCCCCCNC(=O)NC12CC3CC(CC(C3)C1)C2	0.5 µg/mL (≈ 1.49 µM)	4.76	0.11 µM	–	–
CCCCCCC(O)CCCNC(=O)NC12CC3CC(CC(C3)C1)C2 (configuration not stated)	–	–	0.13 µM	0.05 µM	–
O=C(CC1CCCCC1)Nc1ccccc1CO	–	–	> 100 µM	> 100 µM	–
O=C(Nc1ccccc1CO)NC1CCCCC1	–	–	> 100 µM	> 100 µM	–
O=C(Cc1ccccc1CO)NC1CCCCC1	–	–	> 100 µM	> 100 µM	–

Other lines, results leading:

solubility [1]	logP ([2]; read-out: logP)	IC50 [3]	IC50 [4]	logP [2]	Compound
–	–	> 100 µM	> 100 µM	–	CCCCCOC(=O)CCCOC(=O)Cc1cccc(Cl)c1
17.4 µg/mL (≈ 49.8 µM)	3.66	–	–	–	CCCCCOC(=O)CCCNC(=O)CC12CC3CC(CC(C3)C1)C2
–	–	25.2 µM	17.4 µM	–	CCCCCOC(=O)CCCOC(=O)Nc1cccc(Cl)c1
–	–	9.4 µM	2.8 µM	–	CCCCCOC(=O)CCCNC(=O)C12CC3CC(CC(C3)C1)C2
–	–	> 100 µM	> 100 µM	–	CCCCCOC(=O)CCCNC(=O)Oc1cccc(Cl)c1
15.1 µg/mL (≈ 43.2 µM)	3.53	–	–	–	CCCCCOC(=O)CCCCC(=O)NC12CC3CC(CC(C3)C1)C2
1.44 µg/mL (≈ 4.11 µM)	–	–	–	2.77	CCCCCOC(=O)CCCNC(=O)NC12CC3CC(CC(C3)C1)C2
0.42 µg/mL (≈ 1.26 µM)	5.52	–	–	–	CCCCCCCCCCCC(=O)NC12CC3CC(CC(C3)C1)C2
–	–	> 100 µM	> 100 µM	–	CCCCCOC(=O)CCCOC(=O)Oc1cccc(Cl)c1
